{
  "source": "ChEMBL document CHEMBL2331489",
  "about": "“Novel cinnoline-based inhibitors of LRRK2 kinase activity” (Bioorg Med Chem Lett, 2013)",
  "key": {"[1]": {"target": "T1, Leucine-rich repeat serine/threonine-protein kinase 2 (Homo sapiens, UniProt Q5S007, G2019S)", "T1 sequence (Q5S007 whole entry G2019S, the tested form may be a part)": "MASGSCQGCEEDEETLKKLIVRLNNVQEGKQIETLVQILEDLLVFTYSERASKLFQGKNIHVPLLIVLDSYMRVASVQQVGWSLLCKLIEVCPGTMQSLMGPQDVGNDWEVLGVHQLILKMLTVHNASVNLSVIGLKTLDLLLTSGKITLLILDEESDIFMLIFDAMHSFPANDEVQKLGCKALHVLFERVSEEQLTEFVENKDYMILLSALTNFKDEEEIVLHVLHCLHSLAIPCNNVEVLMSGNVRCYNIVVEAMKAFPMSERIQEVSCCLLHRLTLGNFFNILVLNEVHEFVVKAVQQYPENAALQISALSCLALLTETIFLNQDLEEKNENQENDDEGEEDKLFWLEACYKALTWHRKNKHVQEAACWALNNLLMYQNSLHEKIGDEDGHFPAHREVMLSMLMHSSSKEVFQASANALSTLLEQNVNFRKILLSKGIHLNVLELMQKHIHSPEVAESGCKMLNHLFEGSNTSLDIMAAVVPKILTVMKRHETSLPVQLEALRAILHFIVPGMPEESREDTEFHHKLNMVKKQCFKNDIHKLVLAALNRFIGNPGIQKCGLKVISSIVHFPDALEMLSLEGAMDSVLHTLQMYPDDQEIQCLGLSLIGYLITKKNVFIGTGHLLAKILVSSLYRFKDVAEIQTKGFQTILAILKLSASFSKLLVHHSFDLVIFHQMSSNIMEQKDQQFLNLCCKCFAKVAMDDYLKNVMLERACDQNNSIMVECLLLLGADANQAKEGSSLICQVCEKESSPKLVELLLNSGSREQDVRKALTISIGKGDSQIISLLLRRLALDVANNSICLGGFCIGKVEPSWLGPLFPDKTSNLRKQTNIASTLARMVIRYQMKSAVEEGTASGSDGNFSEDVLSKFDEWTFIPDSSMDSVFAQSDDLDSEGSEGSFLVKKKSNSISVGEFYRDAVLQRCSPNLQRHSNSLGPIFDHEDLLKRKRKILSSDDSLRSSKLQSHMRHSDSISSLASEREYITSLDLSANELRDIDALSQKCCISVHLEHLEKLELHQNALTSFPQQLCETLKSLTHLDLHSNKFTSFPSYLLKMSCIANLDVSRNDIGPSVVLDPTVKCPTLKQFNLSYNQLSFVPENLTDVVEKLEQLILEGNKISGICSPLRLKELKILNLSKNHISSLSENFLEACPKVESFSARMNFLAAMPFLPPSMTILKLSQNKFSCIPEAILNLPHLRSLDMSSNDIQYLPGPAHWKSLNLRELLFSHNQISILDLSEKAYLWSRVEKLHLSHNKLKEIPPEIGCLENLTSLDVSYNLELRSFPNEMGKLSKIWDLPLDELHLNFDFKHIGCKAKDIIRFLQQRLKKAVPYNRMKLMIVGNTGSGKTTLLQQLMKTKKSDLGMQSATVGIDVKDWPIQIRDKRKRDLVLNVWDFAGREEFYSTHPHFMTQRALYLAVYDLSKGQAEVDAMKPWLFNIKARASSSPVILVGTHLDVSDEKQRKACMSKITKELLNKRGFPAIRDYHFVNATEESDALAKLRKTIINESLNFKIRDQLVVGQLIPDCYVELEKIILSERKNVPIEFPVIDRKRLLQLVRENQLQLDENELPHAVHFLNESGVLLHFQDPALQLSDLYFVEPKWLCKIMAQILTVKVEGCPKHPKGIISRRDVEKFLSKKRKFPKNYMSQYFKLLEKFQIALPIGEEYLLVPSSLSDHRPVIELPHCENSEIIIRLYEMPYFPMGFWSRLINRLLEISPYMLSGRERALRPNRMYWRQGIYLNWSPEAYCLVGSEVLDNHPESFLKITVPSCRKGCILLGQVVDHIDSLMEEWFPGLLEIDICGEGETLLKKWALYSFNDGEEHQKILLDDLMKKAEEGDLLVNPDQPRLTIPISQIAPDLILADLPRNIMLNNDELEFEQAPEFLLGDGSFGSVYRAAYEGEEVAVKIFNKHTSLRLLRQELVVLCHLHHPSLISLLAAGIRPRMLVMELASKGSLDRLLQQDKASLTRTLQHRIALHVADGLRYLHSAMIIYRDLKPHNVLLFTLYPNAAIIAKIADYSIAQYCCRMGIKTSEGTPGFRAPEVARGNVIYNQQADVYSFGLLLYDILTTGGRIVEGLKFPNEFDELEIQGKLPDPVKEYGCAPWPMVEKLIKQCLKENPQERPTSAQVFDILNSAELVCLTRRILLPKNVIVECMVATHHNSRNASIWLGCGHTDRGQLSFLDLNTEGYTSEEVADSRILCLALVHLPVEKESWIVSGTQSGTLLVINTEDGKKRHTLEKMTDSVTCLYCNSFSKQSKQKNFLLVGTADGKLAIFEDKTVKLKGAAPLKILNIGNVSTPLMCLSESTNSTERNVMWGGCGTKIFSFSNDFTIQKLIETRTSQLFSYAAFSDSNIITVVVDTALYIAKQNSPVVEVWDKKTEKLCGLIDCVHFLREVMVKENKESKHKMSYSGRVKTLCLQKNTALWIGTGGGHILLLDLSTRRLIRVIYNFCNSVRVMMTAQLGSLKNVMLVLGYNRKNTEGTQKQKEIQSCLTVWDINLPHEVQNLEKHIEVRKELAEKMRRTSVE", "assay": "Inhibition of GST-tagged LRRK2 G2019S mutant (970 to 2527 amino acid residues) (unknown origin) assessed as inhibition of biotinylated-LRRKtide phosphorylation by HTRF assay in presence of ATP"}, "[2]": {"target": "Leucine-rich repeat serine/threonine-protein kinase 2 (Homo sapiens, UniProt Q5S007)", "sequence (Q5S007 whole entry, the tested form may be a part)": "as the sequence (Q5S007 whole entry G2019S, the tested form may be a part) above, with S2019G counted along it", "assay": "Inhibition of wild type GST-tagged LRRK2 (970 to 2527 amino acid residues) (unknown origin) assessed as inhibition of biotinylated-LRRKtide phosphorylation by HTRF assay in presence of ATP"}, "[3]": {"target": "T1, Leucine-rich repeat serine/threonine-protein kinase 2", "assay": "Inhibition of LRRK2 G2019S mutant (unknown origin) transfected in HEK293 cells assessed as inhibition of S935 phosphorylation", "format": "cell-based"}, "Mus musculus": {"test_system": "Mus musculus", "assay": "Inhibition of P-gp in Mdr1(a/b) knock out and P-gp competent FVB mouse at 1 mg/kg, iv", "format": "functional, organism-based", "design": "dose 1 mg/kg", "in_short": "(§1)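 FVB mice, both Mdr1a/b (-/-) and P-gp-competent wild-type, were given a single 1 mg/kg IV dose. Brain and plasma concentrations were measured 5 min after dosing. Brain uptake was expressed as the brain-to-plasma concentration ratio (Kp). In vivo P-gp efflux was assessed by comparing the knockout and wild-type strains.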"}, "Brain": {"test_system": "Brain", "assay": "Drug uptake in Mdr1(a/b) knock out and P-gp competent FVB mouse brain at 1 mg/kg, iv at 5 mins", "format": "ADME, organism-based", "design": "dose 1 mg/kg, route intravenous", "details": "in vivo", "in_short": "as §1"}, "[4]": {"assay": "Ratio of drug level in brain to plasma in Mdr1(a/b) knock out and P-gp competent FVB mouse at 1 mg/kg, iv at 5 mins", "format": "ADME, organism-based", "design": "dose 1 mg/kg, route intravenous", "details": "read-out: BPR", "in_short": "as §1"}, "[5]": {"target": "ATP-dependent translocase ABCB1 (Homo sapiens, UniProt P08183)", "sequence (P08183 whole entry)": "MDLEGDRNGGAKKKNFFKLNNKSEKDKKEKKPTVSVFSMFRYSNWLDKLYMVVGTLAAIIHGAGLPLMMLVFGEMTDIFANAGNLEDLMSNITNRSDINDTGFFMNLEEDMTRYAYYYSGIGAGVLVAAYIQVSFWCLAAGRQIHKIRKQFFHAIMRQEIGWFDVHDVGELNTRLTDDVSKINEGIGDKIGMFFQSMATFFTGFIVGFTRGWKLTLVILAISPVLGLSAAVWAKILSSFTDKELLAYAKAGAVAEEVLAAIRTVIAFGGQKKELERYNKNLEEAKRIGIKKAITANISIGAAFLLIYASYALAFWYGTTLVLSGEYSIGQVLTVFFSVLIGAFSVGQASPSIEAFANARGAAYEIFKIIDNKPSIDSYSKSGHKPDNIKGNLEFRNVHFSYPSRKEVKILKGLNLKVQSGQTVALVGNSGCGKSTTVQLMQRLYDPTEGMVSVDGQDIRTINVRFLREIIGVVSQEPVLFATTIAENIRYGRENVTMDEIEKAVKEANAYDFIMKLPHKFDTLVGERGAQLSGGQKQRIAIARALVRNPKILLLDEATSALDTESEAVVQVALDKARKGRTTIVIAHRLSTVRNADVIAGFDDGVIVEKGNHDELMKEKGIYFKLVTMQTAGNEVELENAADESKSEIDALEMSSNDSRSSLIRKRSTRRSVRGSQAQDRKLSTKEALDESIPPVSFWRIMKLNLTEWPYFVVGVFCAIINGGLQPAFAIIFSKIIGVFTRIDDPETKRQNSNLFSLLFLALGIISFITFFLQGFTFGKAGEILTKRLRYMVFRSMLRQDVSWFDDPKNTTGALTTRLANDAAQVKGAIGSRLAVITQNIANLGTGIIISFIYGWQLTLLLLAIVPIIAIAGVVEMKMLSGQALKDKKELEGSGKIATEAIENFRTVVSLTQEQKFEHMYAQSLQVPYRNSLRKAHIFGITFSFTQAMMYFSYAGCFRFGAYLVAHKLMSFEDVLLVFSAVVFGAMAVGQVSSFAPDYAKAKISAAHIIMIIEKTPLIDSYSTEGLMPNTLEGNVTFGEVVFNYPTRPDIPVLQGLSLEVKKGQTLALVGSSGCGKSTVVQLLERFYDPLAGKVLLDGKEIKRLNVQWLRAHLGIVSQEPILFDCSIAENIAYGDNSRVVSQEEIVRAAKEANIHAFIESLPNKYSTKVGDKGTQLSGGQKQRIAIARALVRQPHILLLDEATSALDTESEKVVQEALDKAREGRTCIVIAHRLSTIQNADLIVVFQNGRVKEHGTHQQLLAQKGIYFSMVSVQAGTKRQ", "assay": "Inhibition of MDR1 (unknown origin) transfected in MDCK cells", "format": "cell-based"}, "[6]": {"target": "Macrophage colony-stimulating factor 1 receptor (Homo sapiens, UniProt P07333)", "assay": "Inhibition of CSF1R (unknown origin) by TR-FRET assay in presence of ATP"}, "[7]": {"target": "Platelet-derived growth factor receptor alpha (Homo sapiens, UniProt P16234)", "sequence (P16234 whole entry)": "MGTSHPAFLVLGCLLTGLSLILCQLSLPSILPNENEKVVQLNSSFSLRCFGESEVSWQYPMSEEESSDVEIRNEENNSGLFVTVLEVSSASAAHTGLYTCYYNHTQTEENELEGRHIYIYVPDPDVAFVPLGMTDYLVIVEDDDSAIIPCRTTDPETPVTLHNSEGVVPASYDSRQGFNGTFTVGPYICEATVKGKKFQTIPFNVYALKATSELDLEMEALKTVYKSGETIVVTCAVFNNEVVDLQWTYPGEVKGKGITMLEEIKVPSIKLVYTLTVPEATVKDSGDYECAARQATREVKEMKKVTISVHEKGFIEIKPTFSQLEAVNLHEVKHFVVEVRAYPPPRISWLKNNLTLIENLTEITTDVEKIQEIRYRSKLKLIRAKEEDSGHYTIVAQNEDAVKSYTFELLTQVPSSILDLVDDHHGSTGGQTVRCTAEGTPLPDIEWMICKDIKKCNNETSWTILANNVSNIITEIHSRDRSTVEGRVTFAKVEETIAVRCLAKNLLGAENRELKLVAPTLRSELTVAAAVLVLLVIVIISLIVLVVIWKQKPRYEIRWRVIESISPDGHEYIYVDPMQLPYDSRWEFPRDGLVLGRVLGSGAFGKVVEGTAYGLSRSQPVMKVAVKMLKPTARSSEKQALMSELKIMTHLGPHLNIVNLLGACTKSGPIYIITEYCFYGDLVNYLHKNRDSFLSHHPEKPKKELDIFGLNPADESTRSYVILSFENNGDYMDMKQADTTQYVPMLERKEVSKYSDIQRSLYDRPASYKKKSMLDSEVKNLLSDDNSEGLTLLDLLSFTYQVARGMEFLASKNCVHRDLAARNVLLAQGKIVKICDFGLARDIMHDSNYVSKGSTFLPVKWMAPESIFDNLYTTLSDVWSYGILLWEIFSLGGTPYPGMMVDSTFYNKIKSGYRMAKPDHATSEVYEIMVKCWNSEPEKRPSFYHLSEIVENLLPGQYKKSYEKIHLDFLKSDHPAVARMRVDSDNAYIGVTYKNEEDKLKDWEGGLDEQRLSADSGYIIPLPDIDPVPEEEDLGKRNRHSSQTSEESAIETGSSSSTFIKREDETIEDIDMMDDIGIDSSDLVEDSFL", "assay": "Inhibition of PDGFRalpha (unknown origin) by TR-FRET assay in presence of ATP"}},
  "note": "Activity calls are given as the source filed them. No cut-off for these calls is given here.",
  "data": [
    {"smiles": "CC(C)Nc1c(C(N)=O)nnc2cc(N3CCN(C)CC3)ccc12", "values": [
      {"measurement": "IC50", "setting": "[1]", "value": 59, "unit": "nM"}
    ]},
    {"smiles": "CS(=O)(=O)c1ccc(-c2ccc3c(NCC4CC4)c(C(N)=O)nnc3c2)cc1", "values": [
      {"measurement": "IC50", "setting": "[1]", "value": 27, "unit": "nM"}
    ]},
    {"smiles": "CNC(=O)c1nnc2cc(-c3ccc(S(C)(=O)=O)cc3)ccc2c1NC(C)C", "values": [
      {"measurement": "IC50", "setting": "[1]", "value": 418, "unit": "nM"}
    ]},
    {"smiles": "CC(C)Nc1c(C(N)=O)nnc2cc(-c3cnsc3)ccc12", "values": [
      {"measurement": "IC50", "setting": "[2]", "value": 14, "unit": "nM"},
      {"measurement": "IC50", "setting": "[1]", "value": 20, "unit": "nM"},
      {"measurement": "EC50", "setting": "[3]", "value": 290, "unit": "nM"}
    ]},
    {"smiles": "CS(=O)(=O)c1ccc(-c2ccc3c(NC4CCOC4)c(C(N)=O)nnc3c2)cc1", "note": "(racemic)", "values": [
      {"measurement": "IC50", "setting": "[1]", "value": 53, "unit": "nM"}
    ]},
    {"smiles": "CS(=O)(=O)c1ccc(-c2ccc3c(Nc4ccccc4)c(C(N)=O)cnc3c2)cc1", "values": [
      {"measurement": "IC50", "setting": "[2]", "value": 781, "unit": "nM"}
    ]},
    {"smiles": "CC(C)Nc1c(C(N)=O)nnc2cc(-c3cn[nH]c3)ccc12", "values": [
      {"measurement": "IC50", "setting": "[2]", "value": 12, "unit": "nM"},
      {"measurement": "IC50", "setting": "[1]", "value": 18, "unit": "nM"}
    ]},
    {"smiles": "Cc1c(-c2ccncc2)ccc2c(NC(C)C)c(C(N)=O)nnc12", "values": [
      {"measurement": "IC50", "setting": "[2]", "value": 3200, "unit": "nM"},
      {"measurement": "IC50", "setting": "[1]", "value": 2510, "unit": "nM"}
    ]},
    {"smiles": "CC(C)Nc1c(C(N)=O)nnc2ccc(-c3cnn(C)c3)cc12", "values": [
      {"measurement": "IC50", "setting": "[1]", "value": 425, "unit": "nM"}
    ]},
    {"smiles": "C[C@@H](Nc1c(C(N)=O)nnc2cc(-c3ccncc3)ccc12)C1CC1", "values": [
      {"measurement": "inhibition", "setting": "Mus musculus", "value": "Active"},
      {"measurement": "Drug uptake", "setting": "Brain", "value": "Active"},
      {"measurement": "Kp at 5 min", "setting": "[4]", "value": 1.5},
      {"measurement": "IC50", "setting": "[2]", "value": 2, "unit": "nM"},
      {"measurement": "IC50", "setting": "[1]", "value": 6, "unit": "nM"},
      {"measurement": "EC50", "setting": "[3]", "value": 62, "unit": "nM"},
      {"measurement": "inhibition (INH)", "setting": "[5]", "value": "Active"}
    ]},
    {"smiles": "CS(=O)(=O)c1ccc(-c2ccc3c(N)c(C(N)=O)nnc3c2)cc1", "values": [
      {"measurement": "IC50", "setting": "[1]", "value": 298, "unit": "nM"}
    ]},
    {"smiles": "CNC(=O)c1nnc2cc(-c3ccc(S(C)(=O)=O)cc3)ccc2c1N[C@H](C)C1CC1", "values": [
      {"measurement": "IC50", "setting": "[1]", "value": 247, "unit": "nM"}
    ]},
    {"smiles": "NC(=O)c1nnc2cc(-c3ccncc3)ccc2c1NCCCO", "values": [
      {"measurement": "IC50", "setting": "[1]", "value": 162, "unit": "nM"}
    ]},
    {"smiles": "CCNc1c(C(N)=O)nnc2cc(-c3ccc(S(C)(=O)=O)cc3)ccc12", "values": [
      {"measurement": "IC50", "setting": "[1]", "value": 55, "unit": "nM"}
    ]},
    {"smiles": "CS(=O)(=O)c1ccc(-c2ccc3c(NC4CCOCC4)c(C(N)=O)nnc3c2)cc1", "values": [
      {"measurement": "IC50", "setting": "[1]", "value": 32, "unit": "nM"}
    ]},
    {"smiles": "CC[C@@H](C)Nc1c(C(N)=O)nnc2cc(-c3ccc(S(C)(=O)=O)cc3)ccc12", "values": [
      {"measurement": "IC50", "setting": "[2]", "value": 1, "unit": "nM"},
      {"measurement": "IC50", "setting": "[1]", "value": 4, "unit": "nM"},
      {"measurement": "EC50", "setting": "[3]", "value": 73, "unit": "nM"}
    ]},
    {"smiles": "CC(C)Nc1c(C(N)=O)nnc2cc(-c3ccc(S(C)(=O)=O)cc3)ccc12", "values": [
      {"measurement": "IC50", "setting": "[6]", "value": 12, "unit": "nM"},
      {"measurement": "IC50", "setting": "[1]", "value": 27, "unit": "nM"},
      {"measurement": "EC50", "setting": "[3]", "value": 218, "unit": "nM"},
      {"measurement": "IC50", "setting": "[7]", "value": 262, "unit": "nM"}
    ]},
    {"smiles": "CNc1c(C(N)=O)nnc2cc(-c3ccc(S(C)(=O)=O)cc3)ccc12", "values": [
      {"measurement": "IC50", "setting": "[1]", "value": 56, "unit": "nM"}
    ]},
    {"smiles": "CS(=O)(=O)c1ccc(-c2ccc3c(NC4CC4)c(C(N)=O)nnc3c2)cc1", "values": [
      {"measurement": "IC50", "setting": "[2]", "value": 49, "unit": "nM"},
      {"measurement": "IC50", "setting": "[1]", "value": 52, "unit": "nM"}
    ]},
    {"smiles": "CC(C)Nc1c(C(N)=O)nnc2cc(-c3cnn(C)c3)ccc12", "values": [
      {"measurement": "IC50", "setting": "[1]", "value": 12, "unit": "nM"}
    ]},
    {"smiles": "NC(=O)c1nnc2cc(-c3ccncc3)ccc2c1NCCO", "values": [
      {"measurement": "IC50", "setting": "[1]", "value": 264, "unit": "nM"}
    ]}
  ]
}
